# Screening data deposited in PubChem BioAssay by several laboratories.
# TNAP inh hiacc = inhibitors of human TNAP at high phosphate acceptor concentration; P05186; purified TNAP, CDP-star luminescence, 1 M DEA; inhibition, % at 20 µM; 0.03% of 200,000 active; AID 1135;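 active = over 50% inhibition of tissue-nonspecific alkaline phosphatase at 20 µM in the single-dose screen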;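 also: plate controls were DMSO wells for no effect and EDTA-quenched wells as full inhibition for full effect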
# p97 ATPase inh = blocks human p97 ATPase activity | inhibition, % at 8 µM | 0.42% of 220,000 active | recombinant p97 ATPase, Kinase-Glo ATP luminescence, 3 h; in the data active = inhibition above about 15%;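 also: 0% = DMSO vehicle and 100% = wells lacking enzyme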
# Target sequence (P55072 whole entry, looked up): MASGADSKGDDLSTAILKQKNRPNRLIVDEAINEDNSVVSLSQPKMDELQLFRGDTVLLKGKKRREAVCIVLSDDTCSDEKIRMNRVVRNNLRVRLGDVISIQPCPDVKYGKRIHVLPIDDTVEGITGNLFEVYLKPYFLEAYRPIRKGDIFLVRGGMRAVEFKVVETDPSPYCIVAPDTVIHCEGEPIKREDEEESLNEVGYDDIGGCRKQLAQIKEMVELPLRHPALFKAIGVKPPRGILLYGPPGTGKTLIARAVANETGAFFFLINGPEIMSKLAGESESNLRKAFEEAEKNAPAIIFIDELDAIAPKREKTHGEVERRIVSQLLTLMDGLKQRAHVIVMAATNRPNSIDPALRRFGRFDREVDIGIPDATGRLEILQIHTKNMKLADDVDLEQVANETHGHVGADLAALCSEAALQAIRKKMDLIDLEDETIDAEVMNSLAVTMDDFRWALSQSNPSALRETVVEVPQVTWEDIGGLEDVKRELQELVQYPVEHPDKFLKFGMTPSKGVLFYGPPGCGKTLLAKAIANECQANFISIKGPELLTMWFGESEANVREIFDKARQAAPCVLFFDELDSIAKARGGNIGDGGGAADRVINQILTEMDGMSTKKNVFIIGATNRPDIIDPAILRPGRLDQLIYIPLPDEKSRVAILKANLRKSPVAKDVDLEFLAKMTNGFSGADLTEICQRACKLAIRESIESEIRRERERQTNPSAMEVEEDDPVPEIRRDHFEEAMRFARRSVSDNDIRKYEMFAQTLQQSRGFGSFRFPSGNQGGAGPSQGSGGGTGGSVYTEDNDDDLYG
# TNAP inh no acc = TNAP (human) inhibition, acceptor-free conditions | P05186 | purified TNAP, CDP-star luminescence, 30 min | inhibition, % at 20 µM | 0.26% of 200,000 active | AID 1012;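 active = tissue-nonspecific alkaline phosphatase inhibition above about 50% at 20 µM in the single-dose screen, limit read from the data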;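 also: 0% = DMSO negative control and 100% = EDTA positive control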
# TNAP act hi DEA = TNAP (human) activation, high acceptor; AID 1136; P05186; 200,000 tested, under 10 active; purified TNAP, CDP-star luminescence, 1 M DEA, 30 min; stronger effect = higher value; 0 = EDTA background, 1 = DMSO-only activity; activation factor at 20 µM;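 active = activation factor at least 2 at 20 µM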
#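 system = human TNAP | amount = enzyme diluted 1/800 final | reagent = 100 µM CDP-star substrate | signal = luminescent substrate turnover signal | dosing = one dose, 20 µM | benchmarks = EDTA negative control, DMSO positive control | measure = activation factor | timing = 30 min reaction, room temperature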
# DTT redox prof = compounds producing H2O2 with reducing agent – biochemical, NIH compound library profiling, artefact control for MLSCN library redox annotation, primary screen; DTT-dependent redox cycling H2O2, phenol red/HRP absorbance; 100% = 100 µM peroxide control, 0% = buffer; activation, % at 10 µM; 0.03% of 200,000 active; AID 878;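 active = activation of at least 50% relative to the plate's high and low controls in the primary single-dose screen; inactive = activation below 50%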;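 also: compound incubated with DTT at 0.8 mM final as the reducing agent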
# G6PDH counter = inhibits Leuconostoc G6PDH, flagging false hits in G6PDH-based assays; AID 1020; Purified L. mesenteroides G6PDH, diaphorase/resazurin coupled fluorescence, 45 min; inhibition, % at 5 µM; 0.12% of 200,000 active; in the data active = inhibition above about 50%
# The depositor's hits bear a star; i = inactive; / = not tested or not shown. Only some compounds are listed: those with a hit (about 0.79% of all), similar ones and a draw of the others.
SMILES,TNAP inh hiacc,p97 ATPase inh,TNAP inh no acc,TNAP act hi DEA,DTT redox prof,G6PDH counter
O=C(COC(=O)CCc1ccc(S(=O)(=O)N2CCOCC2)cc1)NCc1ccccc1,-0.7,-1.1,-10.7,1,-0.7,3.0
COc1cccc(C(=O)N2CCN(Cc3cn[nH]c3-c3ccc(F)cc3F)CC2)c1,-6.8,3.5,64.8*,1.1,-1.4,4.1
CCOc1ccc(C(C)NC(=O)C2CCC2)cc1 (stereo not drawn),-6.2,7.8,-18.5,1.1,0.1,18.7
Cc1cc(=O)oc(C)c1C(=O)Nc1cccc(F)c1,/,9.4,/,/,/,/
O=C(c1ccco1)N1CCN(Cc2cn[nH]c2-c2ccc(F)cc2F)CC1,-6.1,0.5,78.4*,1.1,-0.8,8.1
O=C(N[C@@H](Cc1ccccc1)C(=O)O)c1ccc(C(F)(F)F)cc1,-7.2,0.7,-4.6,1.1,0.6,10.3
Cc1ccc(CN(C)C(=O)C2CCCN2C(=O)c2cccs2)o1 (stereo not drawn),-7.4,0.7,-5.9,1.1,-0.3,2.3
Oc1ccc(O)c(Cc2nc3ccccc3s2)c1,1.0,14.7*,61.2*,1,-0.2,-2.3
COc1ccc2nc3cccc(OC)c3nc2c1,4.2,4.0,-5.6,1,-1.4,51.3*
S=c1[nH]ncn1/N=C/c1ccccn1,-3.6,-1.5,-3.7,1,-1.8,12.4
CCOC(=O)/C=C(\C)Sc1cc(O)c2ccccc2c1O,/,36.0*,/,/,/,/
CN(C)c1ccc(/C=C(/C(=O)c2ccc(Cl)cc2Cl)n2cncn2)cc1,54.8*,-2.8,47.5,0.5,-0.7,-8.1
COc1ccc(-c2[nH]ncc2CN2C[C@@H]3CCC[C@H]2C3)c(F)c1,-7.2,7.0,76.1*,1.1,-0.6,4.9
Cc1c(C(=O)NC(=S)Nc2ccc(N3CCOCC3)cc2)cccc1[N+](=O)[O-],-4.2,2.1,-8.0,1,-0.3,5.9
COc1ccccc1-c1nc(NC(C)=O)n[nH]1,0.1,-5.4,92.9*,1,-0.6,12.2
Cc1ccc(CN2CCN(CCCn3cccn3)CC2CCO)cc1 (stereo not drawn),-6.5,2.6,-8.0,1.1,-1.2,5.3
COC(=O)CN1C(=S)N(c2ccc(F)cc2)C(=O)C1CC(=O)Nc1ccc(OC)cc1 (stereo not drawn),/,-0.2,/,/,/,/
O=C1NN(c2cccc(Br)c2)C(=O)/C1=C/c1ccc(-c2cc([N+](=O)[O-])ccc2O)o1,/,35.4*,/,/,/,/
c1csc(-c2nn3c(Cn4nnc5ccccc54)nnc3s2)c1,-4.3,2.2,62.4*,1,2.5,-7.3
COc1cccc(CN2CCN(C(=O)c3cccc(F)c3)CC2)c1,/,1.2,/,/,2.1,/
NC(=O)N/N=C/c1cc(Br)ccc1OCC(=O)NCc1ccccc1,-6.6,5.5,-4.0,1.1,0.1,11.5
C/C(N)=C(/C#N)C(=O)CSc1n[nH]c(-c2cccs2)n1,-3.9,3.4,62.4*,1,-1.6,10.0
Cc1cc(=O)oc2n[nH]c(-c3ccccc3)c12,1.3,5.7,92.0*,1,-0.1,2.7
CC(C)C[C@@H]1NC(=O)[C@H](C(C)C)NC(=O)c2cc([N+](=O)[O-])cc(I)c2NCC[C@@H](C(N)=O)NC1=O,2.1,-2.9,-4.0,1,-0.2,13.3
CC(=O)N/C(=C/c1ccc2c(c1)OCO2)C(=O)NCc1ccccc1,-0.8,1.0,66.6*,1,-0.7,15.0
CN1CCc2cc3c(c4c2[C@H]1[C@H](O)c1ccccc1-4)OCO3,8.2,3.4,-2.3,0.9,5.2,58.3*
COc1ccccc1-n1c(O)c(C=NCc2ccccn2)c2ccccc2c1=O,/,14.5*,/,/,/,/
COc1ccccc1N1CCN(C(=O)CSc2nc3ncnc(N)c3[nH]2)CC1,-6.2,-1.2,60.1*,1.1,-0.9,0.0
COc1ccc(N2CCN(CCCNC(=O)CC3Oc4ccc(C)cc4NC3=O)CC2)cc1 (stereo not drawn),-3.2,-4.2,-11.1,1,-0.8,-16.9
